# Assay outcomes as filed in PubChem BioAssay.
# T cruzi inh = blocks replication of Trypanosoma cruzi. T. cruzi beta-gal in NIH3T3, luminescence, 90 h. inhibition, % (no concentration beside the values). 1.4% of 300,000 active. AID 1885;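 active = mean inhibition across valid replicates above about 55%, limit read from the data; inconclusive = mean below that limit but half or more replicates reach it; inactive = mean below it, under half of replicates reach it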;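 also: signal also drops with host cell toxicity which is not excluded here; 0% = plate median of DMSO wells and 100% = zero luminescence signal; higher percent means less beta-gal luminescence so fewer parasites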
#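 compound dosing = single 50 nL compound addition per well in DMSO | material = NIH/3T3 host cells with β-galactosidase reporter T. cruzi | input = 5,000 host fibroblasts per well | timing = ≥90 h infection period, 3 h prior cell attachment | read-out basis = percent inhibition of parasite-derived β-gal signal | detection = GalScreen β-gal luminescence, detergent lysis, 60 min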
# CHT allo act = allosterically activates the human high affinity choline transporter | AID 488977 | B-score at 10 µM | Q9GZV3 | 0.49% of 310,000 active | CHT-expressing cells, membrane potential dye, choline EC20; hits give high values; LV-AA mutant CHT in HEK293 cells;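 active = initial fluorescence not abnormally high and integrated response B-score, plate-corrected, over 3 SD above library mean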
# Target sequence (Q9GZV3 whole entry, looked up): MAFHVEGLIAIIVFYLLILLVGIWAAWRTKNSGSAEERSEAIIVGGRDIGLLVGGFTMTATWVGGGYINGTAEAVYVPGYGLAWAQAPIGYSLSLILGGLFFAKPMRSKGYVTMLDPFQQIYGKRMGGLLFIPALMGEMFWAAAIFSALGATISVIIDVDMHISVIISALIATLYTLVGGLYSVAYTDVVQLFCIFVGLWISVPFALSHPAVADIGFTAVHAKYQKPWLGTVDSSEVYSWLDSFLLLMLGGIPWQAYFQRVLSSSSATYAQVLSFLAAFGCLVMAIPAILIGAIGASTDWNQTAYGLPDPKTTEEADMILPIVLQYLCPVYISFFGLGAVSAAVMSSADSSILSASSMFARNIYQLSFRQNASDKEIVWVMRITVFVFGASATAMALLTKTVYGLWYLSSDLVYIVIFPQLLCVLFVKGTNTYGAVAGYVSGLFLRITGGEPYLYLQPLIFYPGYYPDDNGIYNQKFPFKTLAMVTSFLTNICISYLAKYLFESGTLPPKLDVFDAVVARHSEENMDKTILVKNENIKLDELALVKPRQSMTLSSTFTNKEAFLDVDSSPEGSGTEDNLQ
# CHT inh = inhibits the human high affinity choline transporter; 0.86% of 310,000 active; B-score at 10 µM; AID 488975; CHT-expressing cells, membrane potential dye, choline response; hits give low values;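 active = B-score over 3 SD under the library average, and starting fluorescence ratio not unusually high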;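 also: choline stimulus applied at its EC90 after an EC20 pre-addition; B-score computed on integrated fluorescence ratio after choline addition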
# PolyA inh = inhibitors of polyadenylation in S. cerevisiae | S. cerevisiae SKY197-pL101 polyadenylation reporter, beta-gal luminescence; efflux-impaired pdr1/pdr3 knockout yeast; score 100 = 6 SD above DMSO | activity score, % at 12 µM | 0.02% of 300,000 active;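 active = lowest replicate activity score at least 50, where 100 means six control SD above control mean; inconclusive = lowest score under 50 but half or more replicates reach 50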;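 also: yeast exposed to compound for 9 h at 30 °C; higher score means more reporter readthrough which indicates perturbed polyadenylation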
# Numbers without * were called inactive; i = inactive; ? = inconclusive; / = no result given. Most compounds without a hit are left out; they make up all but 2.6% or so of the library.
SMILES,T cruzi inh,CHT allo act,CHT inh,PolyA inh
COc1ccc(OC)c(NC(=O)CSc2ccc(-c3cccnc3)nn2)c1,-1,i,i,-1
FC(F)Sc1ccc(NC(=S)NC2CCCCC2)cc1,3,i,i,-14
COc1ccc(CNc2ncnc3cc(Cl)ccc23)cc1OC,17,/,/,-6
CC(C)(C)[C@H]1C=C(C(=O)O)O[C@@H](OCc2ccc(CO)cc2)C1,-17,i,i,30
CC(C)NC(=O)c1ccc2c(=O)n(C3CCCC3)c(=S)[nH]c2c1,10,i,i,-7
CS(=O)(=O)NCCSCc1c(Cl)cccc1Cl,75*,i,i,2
Cn1nc([N+](=O)[O-])nc1Oc1ccccc1,79*,i,i,7
COc1ccccc1C1=NOC(COc2ccc3c(C)cc(=O)oc3c2)C1 (stereo not given),-8,i,-8.5*,-10
COc1ccc(-c2csc(NC(=O)c3ccccc3Br)c2C(=O)O)cc1,7,i,-6.2*,17
COc1cc(C)c(N)cc1C(C)C,67*,i,i,-2
O=S(=O)(c1ccc(Cl)cc1)N1CCC(n2cnc3cc(C(F)(F)F)ccc32)CC1,56*,i,i,0
COc1ccc(C2=NCC(CSc3nnc(-c4ccc5c(c4)OCO5)o3)S2)cc1 (stereo not given),57*,i,i,-12
CCC(O)CNc1nc(SC)nc2sc3c(c12)CCN(C)C3 (stereo not given),4,7.1*,i,3
CCc1nnc(NC(=O)c2nn(-c3ccccc3)nc2C)s1,-6,i,i,1
COc1ccc(NS(=O)(=O)NC(=O)c2c[nH]c3ccccc23)cc1,-6,i,i,-8
CCOC(=O)c1cnc2c(ccc3ccccc32)c1NCCCN(C)C,?,i,i,-5
CCOn1c(-n2nc(C)cc2C)nc2ccccc2c1=O,-33,i,i,6
O=C1NC(=O)C(Cc2c[nH]c3ccccc23)N1 (stereo not given),-9,i,i,5
O=[N+]([O-])c1ccc(S(=O)(=O)NCC(c2ccco2)N2CCc3ccccc3C2)cc1 (stereo not given),61*,i,i,-4
CC[n+]1ccc2cc(OC)c(OC)cc2c1Cc1ccc(OC)c(OC)c1,10,6.3*,i,-4
COc1ccccc1N1CCN(C/C=C/c2ccc(N(C)C)cc2)CC1,55*,i,i,7
CN(C)S(=O)(=O)c1cccc(NC(=O)CSc2cccc3cccnc23)c1,60*,i,i,-12
CC1(C)Cc2c(cnn2-c2ccccc2)C(NC(=O)CCCN2CCCC2=O)C1 (stereo not given),-18,i,i,2
C/C(=C\c1ccc(F)cc1)C(=O)c1c(C)cc(C)[nH]c1=O,-2,/,/,10
CCN(Cc1ccncc1)C(=O)C(CO)c1ccccc1 (stereo not given),2,i,i,3
SMILES,T cruzi inh,CHT allo act,CHT inh,PolyA inh
CC(C)c1onc(C(=O)N2CCN(C(c3ccccc3)c3ccccc3)CC2)c1[N+](=O)[O-],57*,i,i,-8
CCCN(CCC)c1nc(-c2ccccn2)nc2ccccc12,58*,i,i,-24
CCOc1ccc(C2/C(=C(/O)c3ccc(S(=O)(=O)N4CCCCC4)cc3)C(=O)C(=O)N2CCCOC)cc1OC (stereo not given),?,i,i,-18
C/C(=N/NC(=O)CNC(=O)COc1ccccc1)c1ccc(Cl)cc1,10,i,i,-8
CC/C(=N/NC(=O)c1ccc2c(c1)OCO2)c1ccccc1O,18,i,i,4
Cc1ccc(NC(=O)c2ccc(Cl)c(S(=O)(=O)NCC3CCCO3)c2)c(O)c1 (stereo not given),-1,i,i,-9
COc1cc2c(cc1OC)CN(C(=O)COc1ccc(C)c(C)c1)CC2,56*,i,i,-20
O=C(Nc1ccccc1)Nc1cc(OCC(F)(F)F)cc(OCC(F)(F)F)c1,87*,/,/,-9
Cn1c(CNC(=O)c2ccco2)nnc1SCC(=O)N1CCN(c2ccccc2F)CC1,9,i,i,-4
C=CCc1c(C)nc(-c2ccccc2)nc1N/N=C/c1ccncc1,55*,i,i,5
Cc1ccc(N=c2c([N+](=O)[O-])nn(-c3ccc4c(c3)OCCO4)n2O)cc1F,?,i,i,-6
Cc1ccccc1S(=O)(=O)Cc1ccc(C(=O)NCCN2CCN(Cc3ccccc3)CC2)o1,61*,i,i,9
COc1cccc(N(C(=O)c2snc(C(N)=O)c2N)C(C(=O)NCC2CCCO2)c2ccc3ncccc3c2)c1 (stereo not given),-2,i,i,-11
COc1ccc(Cc2noc(CN3CCN(Cc4cccc(Cl)c4)CC3)n2)cc1OC,60*,i,i,10
C/C(=N\NC(=O)c1ccc(Br)cc1)C1C(=O)c2ccccc2C1=O,1,i,-6.9*,-16
S=C(Sc1ccc(Cl)cc1)Sc1ccc(Cl)cc1,63*,i,i,-4
O=C(Nc1ccccc1)Nc1cnccn1,3,i,i,17
CCN(CC)S(=O)(=O)c1ccc(N2CCCCC2)c(NC(=O)C2CCN(C(=O)c3ccc(F)cc3)CC2)c1,43,i,i,0
COC(=O)C1=CN(C2CCCCC2)C=C(C(=O)OC)C1c1ccc2c(c1)OCO2,62*,i,i,0
O=C1CCc2cc(S(=O)(=O)Nc3cccc(F)c3)cc3c2N1CC3,-4,i,i,19
O=S(=O)(c1ccc(F)cc1)N1CCC(n2cnc3ccccc32)CC1,5,i,i,2
COc1ccccc1CNS(=O)(=O)c1ccc(-n2cccn2)cc1,5,i,i,1
Cc1cc([N+](=O)[O-])ccc1NC(=O)Nc1ccc(F)cc1F,55*,i,i,-12
CCc1cccc(Nc2c([N+](=O)[O-])cc(C(=O)N3CC(=O)Nc4ccccc43)cc2[N+](=O)[O-])c1,77*,i,i,2
Cn1nccc1NC(=O)COCC(=O)O,-20,i,i,13
SMILES,T cruzi inh,CHT allo act,CHT inh,PolyA inh
CCc1cccc(C)c1NC(=O)COC(=O)c1c2c(nc3ccccc13)/C(=C\c1cccs1)CCC2,59*,i,i,-7
CC(NC(=S)NC(=O)c1ccccc1Br)c1ccccc1 (stereo not given),2,i,i,1
CN1CCc2nc(SCc3ccc(C(C)(C)C)cc3)c(C#N)cc2C1,57*,i,i,3
Cc1ccc(C(=O)N/N=C\c2ccccc2[N+](=O)[O-])cn1,-3,/,/,1
COc1cc(OC)c(OC)cc1CN1CCSCC1,-1,i,i,3
O=C(N/N=C/c1ccc([N+](=O)[O-])o1)c1ccc(NS(=O)(=O)c2cccs2)cc1,17,i,i,6
Cc1nn2c(NCc3ccccn3)cc(C(C)(C)C)nc2c1-c1ccccc1,57*,i,i,-55
CCCn1c(NC(=O)c2ccc([N+](=O)[O-])o2)nc2ccccc21,58*,i,i,-7
